In ChEMBL document CHEMBL5104125, “Copper chelating cyclic peptidomimetic inhibits Aβ fibrillogenesis” (RSC Med Chem, 2022):
The source made the active and inactive calls. The rule behind the calls is not given here. Where a SMILES comes first, the peptide text is derived from it. [ ]: non-standard residue; d: D form. The star is where a group is joined. X1 = CCN(CC)c1ccc2c(-c3ccc(C(=O)*)cc3)c3ccc(N(CC)CC)cc3[o+]c2c1; Sar = CNCC(=O)O

How the values were obtained:
[1] = target: Amyloid-beta precursor protein (Homo sapiens) (UniProt P05067); experiment: Inhibition of amyloid beta (1 to 40) (unknown origin) aggregation at 0.5 M incubated for 6 days by thioflavin S based fluorescence analysis relative to control; settings: time 6.0 day
Amyloid-beta precursor protein (Homo sapiens), sequence (P05067 whole entry): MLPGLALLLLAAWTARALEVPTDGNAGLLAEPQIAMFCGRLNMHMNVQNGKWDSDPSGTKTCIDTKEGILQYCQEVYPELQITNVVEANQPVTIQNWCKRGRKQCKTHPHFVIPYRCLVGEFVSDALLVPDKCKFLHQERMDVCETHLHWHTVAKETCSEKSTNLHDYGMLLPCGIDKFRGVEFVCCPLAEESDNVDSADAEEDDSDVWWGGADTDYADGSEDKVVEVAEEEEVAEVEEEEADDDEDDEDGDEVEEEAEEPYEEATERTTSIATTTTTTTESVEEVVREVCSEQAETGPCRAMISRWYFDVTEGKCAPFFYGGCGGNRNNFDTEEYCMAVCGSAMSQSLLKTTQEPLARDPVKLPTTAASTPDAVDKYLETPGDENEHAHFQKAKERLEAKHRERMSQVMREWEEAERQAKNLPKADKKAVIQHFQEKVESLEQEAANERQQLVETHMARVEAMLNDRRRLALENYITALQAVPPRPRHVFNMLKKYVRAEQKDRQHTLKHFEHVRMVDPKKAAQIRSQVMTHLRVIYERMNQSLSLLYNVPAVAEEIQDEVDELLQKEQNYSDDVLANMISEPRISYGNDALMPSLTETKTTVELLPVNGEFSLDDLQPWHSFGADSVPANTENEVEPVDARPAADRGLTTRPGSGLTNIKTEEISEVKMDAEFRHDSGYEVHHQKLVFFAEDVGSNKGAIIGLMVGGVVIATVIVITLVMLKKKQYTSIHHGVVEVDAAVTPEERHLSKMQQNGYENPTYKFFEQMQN

[2] = target: Amyloid-beta precursor protein (Homo sapiens) (UniProt P05067); experiment: Inhibition of amyloid beta (1 to 40) (unknown origin) aggregation assessed as reduction in fibrillar assembly at 2 M incubated for 6 days by TEM analysis; settings: time 6.0 day
Summary of the method: (§1)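 Aβ1-40 (40 μM) co-incubated with 2-fold molar excess of peptide in PBS pH 7.4 at 37 °C for six days. TEM images (200 nm scale) and Congo red-stained birefringence images (20 μm scale) captured.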

[3] = target: Amyloid-beta precursor protein (Homo sapiens) (UniProt P05067); experiment: Inhibition of amyloid beta (1 to 40) (unknown origin) aggregation at 1 M incubated for 6 days by thioflavin S based fluorescence analysis relative to control; settings: time 6.0 day
[4] = target: Amyloid-beta precursor protein (Homo sapiens) (UniProt P05067); experiment: Inhibition of amyloid beta (1 to 40) (unknown origin) aggregation assessed as bright green-gold birefringence at 2 M incubated for 6 days by Congo-red staining based image analysis; settings: time 6.0 day; summary of the method: as §1
[5] = target: Amyloid-beta precursor protein (Homo sapiens) (UniProt P05067); experiment: Inhibition of amyloid beta (1 to 40) (unknown origin) aggregation assessed as reduction in beta sheet conformation at 2 M incubated for 6 days by circular dichroism analysis; settings: time 6.0 day
[6] = target: Amyloid-beta precursor protein (Homo sapiens) (UniProt P05067); experiment: Inhibition of amyloid beta (1 to 40) (unknown origin) aggregation assessed as reduction in beta sheet conformation at 2 M incubated for 6 days by FTIR analysis; settings: time 6.0 day
[7] = target: Amyloid-beta precursor protein (Homo sapiens) (UniProt P05067); experiment: Inhibition of amyloid beta (1 to 40) (unknown origin) aggregation at 2 M incubated for 6 days by thioflavin S based fluorescence analysis relative to control; settings: time 6.0 day
Summary of the method: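 Aβ1-40 (40 μM) co-incubated with 0.5-, 1- or 2-fold molar excess of peptide in PBS pH 7.4 at 37 °C for six days; ThT fluorescence monitored over time. Experiment done thrice, with two sets per solution and three readings per set.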

[8] = Drug uptake in mouse Neuro2a cells assessed as drug internalization in cytoplasm at 100 uM by confocal microscopy; assay type: ADME; settings: n2a
Summary of the method: (§2)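 Neuro2a cells treated with fluorescein- or Rhodamine B-labelled peptide at 100 μM, alone or together. Green and red fluorescence imaged in bright and dark field at 20×. Co-localization checked by confocal imaging at 63×, with green and red channels captured separately and then merged.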

[9] = Cytotoxicity against mouse Neuro2a cells assessed as reduction in cell viability by MTT assay; assay type: toxicity, cell-based, N2a
Summary of the method: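 Neuro2a mouse neuronal cells treated with fluorescently labelled peptides; viability read by MTT after 24 h. IC50 calculated from linear regression of viability versus concentration.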

[10] = Drug uptake in mouse Neuro2a cells assessed as drug co-localization in cell at 100 uM in presence of PA19fCP-FI by confocal microscopy; assay type: ADME, cell-based; settings: n2a; summary of the method: as §2
[11] = Drug uptake in mouse Neuro2a cells assessed as drug co-localization in cell at 100 uM in presence of MA.beta-RhB by confocal microscopy; assay type: ADME, cell-based; settings: n2a; summary of the method: as §2
Homo sapiens [12] = species: Homo sapiens; experiment: Binding affinity to Rhodamine B labelled amyloid beta (9-21 residues) (unknown origin) assessed as increase in fluorescence intensity of Rhodamine B at 20 uM incubated for 24 hrs by FRET analysis (Rvb= 601 nm)
Summary of the method: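 FRET between fluorescein-labelled cyclic peptide (donor) and Rhodamine B-labelled Aβ9-21 model peptide (acceptor), mixed 1:1, ~20 μM each in PBS (50 mM, pH 7.4), incubated 24 h at 37 °C. Donor and mixture excited at 492 nm, acceptor alone at 567 nm; emission spectra recorded. Representative of several independent repeats.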

[13] = Drug uptake in mouse Neuro2a cells assessed as drug internalization in cell membrane at 100 uM by confocal microscopy; assay type: ADME; settings: n2a; summary of the method: as §2
[14] = target: Amyloid-beta precursor protein (Homo sapiens) (UniProt P05067); experiment: Inhibition of amyloid beta (1 to 40) (unknown origin) aggregation assessed as off-pathway aggregated species at 80 uM incubated upto 24 hr by TEM analysis; settings: TDE = time-dependent effect
Summary of the method: (§3)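 Aβ1-40 (40 μM) alone or with 2 equivalents of peptide, incubated at pH 7.4, 37 °C. DLS size distribution and TEM morphology (500 nm scale) recorded at 1, 6, 12 and 24 h.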

[15] = Metal chelating activity assessed as compound-Cu2+ complex formation by measuring deviation in g values at 1 to 2 M in presence of CuSO4 by electron spin resonance analysis; settings: dose 1-2 M
Summary of the method: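 ESR spectra recorded at room temperature on Cu2+ solution (5 mM) alone and with 1- or 2-fold molar ratio of peptide; g values read.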

[16] = target: Amyloid-beta precursor protein (Homo sapiens) (UniProt P05067); experiment: Inhibition of Cu2+ induced amyloid beta (1 to 40) (unknown origin) aggregation assessed as reduction in fibrils at 80 uM incubated for 36 hrs in presence of CuSO4 by thioflavin S based fluorescence analysis; settings: in the assay text read “thioflavin T” for “thioflavin S”
Summary of the method: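 Aβ1-40 (40 μM) with CuSO4 (40 μM) and test peptide (80 μM) in PBS pH 7.4, 37 °C, 36 h. ThT fluorescence read at ex 440 nm / em 485 nm, with ThT-plus-PBS reference subtracted. Mean of three independent experiments ± SD.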

[17] = Metal chelating activity assessed as compound-Zn2+ complex formation by measuring red shift at 2:1 ratio in presence of ZnCl2 by UV-Vis spectra analysis (Rvb= 264 nm)
[18] = Metal chelating activity assessed as compound-Cu2+ complex formation by measuring exothermic event at 50 uM in presence of CuSO4 by isothermal titration calorimetry assay
Summary of the method: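 ITC at 27 °C in 20 mM Tris-HCl pH 7.4. Metal solution (1.5 mM) in the syringe was titrated into peptide (50 μM) in the cell over 30 injections. Heats of dilution of metal into buffer were subtracted. ΔH, ΔS, K and n were fitted with a sequential two-site binding model.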

[19] = Metal chelating activity assessed as compound-Zn2+ complex formation by measuring red shift at 1:1 ratio in presence of ZnCl2 by UV-Vis spectra analysis (Rvb= 265 nm)
Homo sapiens [20] = species: Homo sapiens; experiment: Metal chelating activity assessed as extraction of Cu2+ from amyloid beta (1 to 40) (unknown origin)-Cu2+ complex by measuring fluorescence of Tyr10 at 80 uM incubated for 36 hrs by tyrosine intrinsic fluorescence assay
Summary of the method: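 Aβ1-40 (40 μM) in PBS (50 mM, pH 7.4), with Cu2+ added at 40 μM, then peptide at 80 μM (1:1:2). Tyr10 intrinsic fluorescence emission read at 308 nm and expressed as normalized fluorescence intensity.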

Lipid bilayer = experiment: Inhibition of membrane destabilization in carboxyfluorescein dye entrapped large unilamellar vesicle assessed as decrease in amyloid beta (1-40) induced carboxyfluorescein leakage upto 48 hrs by TEM analysis; settings: in the assay text read “by fluorescence analysis” for “by TEM analysis”
Summary of the method: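 Carboxyfluorescein-loaded LUVs in PBS (50 mM) exposed to pre-incubated Aβ1-40 alone or Aβ1-40 with peptide (1:2). Final lipid 50 μM, Aβ1-40 2.5 μM (peptide:lipid 1:20), 37 °C. Dye leakage measured by fluorescence at intervals from 1 to 48 h; untreated LUV as control.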

[21] = target: Amyloid-beta precursor protein (Homo sapiens) (UniProt P05067); experiment: Inhibition of Cu2+ induced amyloid beta (1 to 40) (unknown origin) aggregation assessed as disapperance of fibrillar assembly at 80 uM incubated for 36 hrs by TEM analysis
Summary of the method: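 Aβ1-40 (40 μM) incubated with CuSO4 (40 μM) and test peptide (80 μM) in PBS pH 7.4 at 37 °C for 36 h, then imaged by TEM. Representative image from several repeats.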

[22] = Metal chelating activity assessed as compound-Cu2+ complex formation by measuring red shift at 1:1 ratio in presence of CuSO4 by UV-Vis spectra analysis (Rvb= 265 nm)
[23] = Metal chelating activity assessed as compound-Cu2+ complex formation by measuring red shift at 2:1 ratio in presence of CuSO4 by UV-Vis spectra analysis (Rvb= 264 nm)
[24] = target: Amyloid-beta precursor protein (Homo sapiens) (UniProt P05067); experiment: Inhibition of amyloid beta (1 to 40) (unknown origin) aggregation assessed as increase in size of off-target aggregated species at 80 uM incubated upto 24 hr by DLS analysis; summary of the method: as §3

SMILES | inhibition [1] [%] | inhibition [2] | inhibition [3] [%] | inhibition [4] | inhibition [5] [%] | inhibition [6] [%] | inhibition [7] [%] | IC50 [9] [µM] | further results
CC(C)C[C@@H]1NC(=O)[C@H](CCCCN)NC(=O)[C@H](CCC(N)=O)NC(=O)[C@H](C)NC(=O)[C@H](Cc2ccccc2)NC(=O)[C@@H](Cc2ccccc2)NC(=O)[C@H](C(C)C)NC1=O | 25.2 | Active | 47.9 | Active | 74 | 74 | 73.7 | – | –
CC(=O)N[C@@H](CCCCN)C(=O)N[C@@H](CC(C)C)C(=O)N[C@H](C(=O)N[C@H](Cc1ccccc1)C(=O)N[C@@H](Cc1ccccc1)C(=O)N[C@@H](C)C(=O)N[C@@H](CCC(N)=O)C(=O)O)C(C)C | 7.9 | – | 15.1 | – | – | – | 27.2 | – | –
CCN(CC)c1ccc2c(-c3ccc(C(=O)N(C)CC(=O)NCC(=O)N[C@@H](Cc4ccc(O)cc4)C(=O)N[C@@H](CCC(=O)O)C(=O)N[C@H](C(=O)N[C@@H](Cc4c[nH]cn4)C(=O)N[C@@H](Cc4c[nH]cn4)C(=O)N[C@@H](CCC(N)=O)C(=O)N[C@@H](CCCCN)C(=O)N[C@@H](CC(C)C)C(=O)N[C@H](C(=O)N[C@@H](Cc4ccccc4)C(=O)N[C@@H](Cc4ccccc4)C(=O)N[C@@H](C)C(=O)NCC(N)=O)C(C)C)C(C)C)cc3)c3ccc(N(CC)CC)cc3[o+]c2c1 (X1-[Sar]GYEVHHQKLVFFAG-NH2) | – | – | – | – | – | – | – | 150 | Drug uptake [8]: Active; Drug uptake [10]: Active
CC(C)C[C@@H]1NC(=O)[C@H](CCCCNC(=O)c2ccccn2)NC(=O)[C@H](CCCCNC(=S)Nc2ccc(-c3c4ccc(=O)cc-4oc4cc(O)ccc34)c(C(=O)O)c2)NC(=O)[C@H](CCC(N)=O)NC(=O)[C@H](C)NC(=O)[C@H](Cc2ccccc2)NC(=O)[C@@H](Cc2ccccc2)NC(=O)[C@H](C(C)C)NC1=O | – | – | – | – | – | – | – | 200 | Drug uptake [11]: Active; OD (Homo sapiens [12]): 604 nm; Drug uptake [13]: Active
CC(C)C[C@@H]1NC(=O)[C@H](CCCCNC(=O)c2ccccn2)NC(=O)[C@H](CCC(N)=O)NC(=O)[C@H](C)NC(=O)[C@H](Cc2ccccc2)NC(=O)[C@@H](Cc2ccccc2)NC(=O)[C@H](C(C)C)NC1=O | 32.4 | Active | 52.6 | Active | 85 | 85 | 85.6 | – | inhibition [14]: Tde; Activity [15]: Active; inhibition [16]: Active; OD [17]: 267 nm; Activity [18]: Active; OD [19]: 268 nm; Activity (Homo sapiens [20]): 84.3%; inhibition (Lipid bilayer): Active; inhibition [21]: Active; OD [22]: 271 nm; OD [23]: 270 nm; inhibition [24]: Active
